Bioassay records from PubChem BioAssay.
In the library only some 4.8% were active in any assay of this set; here they are far more common.
T cruzi inh = inhibitors of intracellular T. cruzi growth, primary screen, luminescence, NIH3T3 host cells; T. cruzi beta-gal in NIH3T3, 90 h; inhibition, % (test concentration not listed); 300,000 compounds, 1.4% hits;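 active = mean inhibition across valid replicates above about 55%, limit read from the data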;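 also: signal also drops with host cell toxicity which is not excluded here; 0% = plate median of DMSO wells and 100% = zero luminescence signal; higher percent means less beta-gal luminescence so fewer parasites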
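Material: NIH/3T3 host cells with β-galactosidase reporter T. cruzi; Input: 5,000 host fibroblasts per well; Medium: DMEM, 2% fetal bovine serum; Compound: 50 nL DMSO compound solution per well; Schedule: 3 h host attachment, then at least 90 h co-culture; Detection: luminescent β-galactosidase signal after 60 min lysis.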
HSF1 inh = HSF1 inhibitors in luciferase reporter cells, primary screen, cell-based, NIH3T3, luminescence. 300,000 compounds, 0.77% hits. activity change, negative = inhibition, % at 7.5 µM (by protocol). NIH3T3-HGL HSE-luciferase, MG132-induced, luminescence 8 h; stronger effect = lower value;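 active = more than half of replicate wells show activity change below -50%, luminescence cut by over half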;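 also: luciferase reports HSF-1 transcriptional activity via heat shock element; 0% = median of DMSO wells and -100% = zero luminescence signal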
697 NFkB inh = inhibitors of PMA/ionomycin-induced NF-kB reporter, 697 cells, primary screen, B-cell NF-kB inhibitor project, cell-based, luminescence, uHTS | 697 B-cell NF-kB luciferase reporter, 16 h | inhibition, % at 4 µM | 330,000 compounds, 0.33% hits | AID 435022, 2010; in the data active = inhibition above about 35%
Jurkat NFkB inh = inhibitors of induced NF-kB luciferase reporter, primary screen, TCR NF-kB activation inhibitor project, cell-based, luminescence, uHTS; Jurkat, PMA/ionomycin-induced NF-kB luciferase reporter; inhibition, % at 4 µM; AID 435003, 2010; 330,000 compounds, 0.53% hits; in the data active = inhibition above about 50%
HSF-1 act = HSF-1 activators, primary screen, NIH3T3-HGL cells, MG132 stress, luminescence, single point; activation, % at 9 µM; NIH3T3-HGL HSF-1 luciferase reporter, 8 h; 100% = twice DMSO control signal; 300,000 compounds, 1.7% hits; AID 504408, 2011;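 active = mean replicate activation of at least 50% with a set share of replicates each reaching 50%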;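 also: 0% = median of the neutral control wells and 100% = twice that signal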
GPR7 antagonist = GPR7 receptor antagonists, primary screen, cell-based, fluorescence, single concentration; GPR7-expressing cells, fluorescence antagonist assay; 290,000 compounds, 1.1% hits; inhibition, % at 4.4 µM; Neuropeptides B/W receptor type 1 (Homo sapiens), P48145; in the data active = inhibition above about 16%, passing the limit was not always enough;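 also: cells stimulated with the agonist NPW; 0% = agonist with vehicle and 100% = vehicle without agonist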
Target sequence (P48145 whole entry, looked up): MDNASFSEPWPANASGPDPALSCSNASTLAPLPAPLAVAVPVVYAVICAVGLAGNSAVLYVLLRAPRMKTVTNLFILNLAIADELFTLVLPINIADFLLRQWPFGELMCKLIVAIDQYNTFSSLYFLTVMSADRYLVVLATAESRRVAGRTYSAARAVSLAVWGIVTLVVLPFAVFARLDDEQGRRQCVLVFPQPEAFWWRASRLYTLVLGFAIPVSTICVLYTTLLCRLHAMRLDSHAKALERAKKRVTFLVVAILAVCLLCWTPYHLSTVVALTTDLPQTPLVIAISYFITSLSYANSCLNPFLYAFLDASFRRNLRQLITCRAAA
* = called active by the depositor.

What do the screens show for `O=C(O)c1cc(Cl)c(Cl)cc1C(=O)N1CCOCC1`?
T cruzi inh: -10.2; HSF1 inh: -8.5; 697 NFkB inh: 5.8; Jurkat NFkB inh: -3.9; HSF-1 act: -13.3; GPR7 antagonist: -7.1

Results for CSc1cccc(CN2CCCC(CO)(Cc3cccc(Cl)c3)C2)c1 (stereo not given) ?
T cruzi inh: 62.0*; HSF1 inh: 1.7; 697 NFkB inh: -16.8; Jurkat NFkB inh: -8.6; HSF-1 act: 4.5; GPR7 antagonist: 1.2

Results for CC(=O)N(C)c1ccc(N=Nc2c(C)[nH]n(C(N)=S)c2=O)cc1 ?
T cruzi inh: -7.8; HSF1 inh: 16.2; 697 NFkB inh: -109.9; Jurkat NFkB inh: -47.0; HSF-1 act: 53.3*; GPR7 antagonist: -3.0

Results for CC(=O)/C(=N/Nc1ccccc1)Sc1nnc(CCc2ccccc2)n1-c1ccccc1 ?
T cruzi inh: 19.8; HSF1 inh: 1.4; 697 NFkB inh: -3.5; Jurkat NFkB inh: -3.6; HSF-1 act: 13.1; GPR7 antagonist: 7.5

Results for CCCc1[nH]nc2c1C(c1ccc(OC)cc1OC)C(C#N)=C(N)O2 (stereo not given) ?
T cruzi inh: -5.3; HSF1 inh: 23.5; 697 NFkB inh: -16.2; Jurkat NFkB inh: 1.3; HSF-1 act: 63.0*; GPR7 antagonist: -12.2

Results for O=C1CN(S(=O)(=O)c2ccc(Cl)cc2)c2ccccc2N1 ?
T cruzi inh: 4.3; HSF1 inh: -5.9; 697 NFkB inh: 2.8; Jurkat NFkB inh: 11.5; HSF-1 act: -4.8; GPR7 antagonist: -12.4

What do the screens show for `CCC(=O)Nc1cccc(C(=O)/C=C/c2ccc(F)cc2)c1`?
T cruzi inh: 6.8; HSF1 inh: 61.5; 697 NFkB inh: -20.2; Jurkat NFkB inh: -7.1; HSF-1 act: 74.6*; GPR7 antagonist: -1.3

How did N/C(=N\OC(=O)c1csnn1)c1ccc(C(F)(F)F)cc1 do in these assays?
T cruzi inh: 6.9; HSF1 inh: 7.0; 697 NFkB inh: -24.9; Jurkat NFkB inh: -7.5; HSF-1 act: 3.2; GPR7 antagonist: -24.0

How did C=CCSC1=N/C(=C/c2ccsc2)C(=O)N1c1ccccc1 do in these assays?
T cruzi inh: 5.0; HSF1 inh: -9.0; 697 NFkB inh: -34.7; Jurkat NFkB inh: -24.4; HSF-1 act: -0.7; GPR7 antagonist: -7.5

How did CC(C)Cc1ccc(/C=C/C(=O)N2CCCCC2)cc1 do in these assays?
T cruzi inh: 25.7; HSF1 inh: 29.6; 697 NFkB inh: -72.2; Jurkat NFkB inh: -110.1; HSF-1 act: 58.4*; GPR7 antagonist: -4.4

Results for O=C(/C=C/c1ccc(S(=O)(=O)N2CCOCC2)cc1)NC(=S)Nc1ccc(N2CCOCC2)cc1 ?
T cruzi inh: -4.3; HSF1 inh: -0.1; 697 NFkB inh: -13.1; Jurkat NFkB inh: -1.9; HSF-1 act: 18.2; GPR7 antagonist: 5.8

How did COc1cc(/C=N/Nc2nc(Nc3ccccc3)nc(-n3nc(C)cc3C)n2)cc(OC)c1OC do in these assays?
T cruzi inh: 54.5*; HSF1 inh: -27.0; 697 NFkB inh: 20.9; Jurkat NFkB inh: 39.1; HSF-1 act: -36.0; GPR7 antagonist: -10.8

What do the screens show for `C=CCc1ccc(OCC(O)CO)c(OC)c1` (stereo not given)?
T cruzi inh: -14.4; HSF1 inh: 21.9; 697 NFkB inh: -14.5; Jurkat NFkB inh: -7.7; HSF-1 act: 71.4*; GPR7 antagonist: -7.9

Results for CCOC(=O)c1c(-c2ccc3ccccc3c2)csc1NC(=O)CCCC(=O)O ?
697 NFkB inh: -9.1; Jurkat NFkB inh: -12.7

How did CCCC(c1nnnn1Cc1ccc(F)cc1)N1CCN(C)CC1 (stereo not given) do in these assays?
T cruzi inh: 2.0; HSF1 inh: -1.9; 697 NFkB inh: -5.6; Jurkat NFkB inh: -23.6; HSF-1 act: 4.1; GPR7 antagonist: -2.5

Results for CC(=O)c1nn(-c2cccc(Br)c2)cc1C(=O)c1ccc(Cl)cc1 ?
T cruzi inh: 2.4; HSF1 inh: 43.2; 697 NFkB inh: -0.4; Jurkat NFkB inh: -5.7; HSF-1 act: 84.5*; GPR7 antagonist: -7.9

How did CN(C)C1=NC[C@H](Cc2ccccc2)N1CC1CCCC1 do in these assays?
697 NFkB inh: 9.9; Jurkat NFkB inh: 14.0
